Results from ChEMBL document CHEMBL1128463, “Design, synthesis, and antiviral activity of certain 2,5,6-trihalo-1-(beta-D-ribofuranosyl)benzimidazoles” (J Med Chem, 1995).
pIC50: −log10 of the molar value.

Tests used:
Human alphaherpesvirus 1 = test: Compound was evaluated for the antiviral activity against HSV-1 determined by using ELISA method; assay type: functional, organism-based
In short: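 HSV-1 (KOS strain in most experiments) at 100 PFU/well on BSC-1 cells (10 000/well), drug in quadruplicate, 3–5 days at 37 °C. Wells blocked, probed with HRP-conjugated rabbit anti-HSV-1 antibody, developed with tetramethylbenzidine and read at 450 and 570 nm. Percent absorbance reduction versus virus-only wells; IC50 from regression on log concentration.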

KB = test: Compound was evaluated for the inhibition of KB cell growth determined in quadruplicate assay; assay type: functional, cell-based; conditions: Homo sapiens
In short: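 KB cells at 3000–5000/well, compound added in quadruplicate at six to eight concentrations, 48 h at 37 °C (about two population doublings). Cells fixed with ethanol, stained with crystal violet, eluted dye read at 570 nm. IC50 from regression of percent inhibition on log concentration.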

Human betaherpesvirus 5 [1] = test: Compound was evaluated for the antiviral activity against HCMV determined by using Yield reduction assay; assay type: functional
In short: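 HFF cells at 12 500 cells/well, infected with Towne HCMV at MOI 0.5–1 PFU/cell. Compounds added after adsorption, 1:3 serial dilutions spanning about 1000-fold (e.g. 100–0.14 μM), in duplicate. 7 days at 37 °C, one freeze-thaw, then progeny titred by plaque count on fresh HFF plates. Reported as IC90.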

Human betaherpesvirus 5 [2] = test: Compound was evaluated for the antiviral activity against HCMV determined by using Plaque assay; assay type: functional, organism-based
In short: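 Towne strain HCMV (plaque-purified P0) on HFF monolayers, about 100 PFU/cm², 2 h adsorption at 37 °C. Compounds added in growth medium, four to eight concentrations, duplicate wells. Incubated 7–10 days at 37 °C, then crystal violet stain and microscopic plaque count. Percent plaque reduction versus no-drug wells, regressed on log concentration to give IC50.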

HFF = test: Compound was evaluated for the visual cytotoxicity scored on HFF cells at time of HCMV plaque enumeration; assay type: functional, cell-based; conditions: Homo sapiens
In short: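 Stationary HFF cells not affected by virus in the HCMV plaque assay, inspected microscopically for cytotoxicity when plaques were counted (after 7–10 days at 37 °C). Reported as IC50.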

## Nc1nc2cc(Cl)c(Cl)cc2n1C1O[C@H](CO)[C@@H](O)[C@H]1O (some centres not stated)
Human alphaherpesvirus 1
  pIC50: 4.30
KB
  pIC50: 4.40
Human betaherpesvirus 5 [1]
  IC90: 8000 nM
Human betaherpesvirus 5 [2]
  pIC50: 4.40
HFF
  pIC50: 4.49

## Clc1nc2cc(Cl)c(Cl)cc2[nH]1
Human alphaherpesvirus 1
  pIC50: 4.29
KB
  pIC50: 4.72
Human betaherpesvirus 5 [2]
  pIC50: 5.19
HFF
  pIC50: 4.62

## Nc1nc2cc(Cl)c(Cl)cc2[nH]1
Human alphaherpesvirus 1
  pIC50: < 4.00
KB
  pIC50: < 4.00
Human betaherpesvirus 5 [2]
  pIC50: 4.00
HFF
  pIC50: 4.00

## O=[N+]([O-])c1c(Cl)c(Cl)cc2c1nc(O)n2C1O[C@H](CO)[C@@H](O)[C@H]1O (some centres not stated)
Human alphaherpesvirus 1
  pIC50: < 4.00
Human betaherpesvirus 5 [2]
  pIC50: < 4.00
HFF
  pIC50: 4.00

## CC(=O)OC[C@H]1O[C@@H](n2c(Br)nc3cc(Cl)c(Cl)cc32)[C@H](OC(C)=O)[C@@H]1OC(C)=O
Human alphaherpesvirus 1
  pIC50: < 4.00
KB
  pIC50: 4.60
Human betaherpesvirus 5 [1]
  IC90: 200 nM
Human betaherpesvirus 5 [2]
  pIC50: 5.82
HFF
  pIC50: 4.00

## OC[C@H]1OC(n2c(I)nc3cc(Cl)c(Cl)cc32)[C@H](O)[C@@H]1O (some centres not stated)
Human alphaherpesvirus 1
  pIC50: 4.68
KB
  pIC50: 4.64
Human betaherpesvirus 5 [1]
  IC90: 26000 nM
Human betaherpesvirus 5 [2]
  pIC50: 4.52
HFF
  pIC50: 3.93

## OC[C@H]1O[C@@H](n2c(Cl)nc3cc(Cl)c(Cl)cc32)[C@H](O)[C@@H]1O
Human alphaherpesvirus 1
  pIC50: 3.99
KB
  pIC50: 3.68
Human betaherpesvirus 5 [1]
  IC90: 1400 nM
Human betaherpesvirus 5 [2]
  pIC50: 5.54
HFF
  pIC50: 3.62

## O=C(O)P(=O)(O)O [FOSCARNET SODIUM]
HFF
  pIC50: < 4.00

## CC(=O)OC[C@H]1O[C@@H](n2c(Cl)nc3cc(Cl)c(Cl)cc32)[C@H](OC(C)=O)[C@@H]1OC(C)=O
KB
  pIC50: < 4.00
Human betaherpesvirus 5 [1]
  IC90: 200 nM
Human betaherpesvirus 5 [2]
  pIC50: 5.70
HFF
  pIC50: 4.00

## Clc1cc2nc(Br)[nH]c2cc1Cl
KB
  pIC50: 4.25
Human betaherpesvirus 5 [2]
  pIC50: 4.92
HFF
  pIC50: 4.68

## OC[C@H]1OC(n2c(O)nc3cc(Cl)c(Cl)cc32)[C@H](O)[C@@H]1O (some centres not stated)
Human betaherpesvirus 5 [2]
  pIC50: < 4.00
HFF
  pIC50: 4.00

## Nc1nc2c(ncn2COC(CO)CO)c(=O)[nH]1 [GANCICLOVIR]
KB
  pIC50: < 4.00
Human betaherpesvirus 5 [1]
  IC90: 1600 nM
HFF
  pIC50: < 4.00

## OC[C@H]1O[C@H](n2c(Br)nc3cc(Cl)c(Cl)cc32)[C@@H](O)[C@H]1O
Human alphaherpesvirus 1
  pIC50: 3.89
KB
  pIC50: < 4.00
Human betaherpesvirus 5 [1]
  IC90: 200 nM
Human betaherpesvirus 5 [2]
  pIC50: 6.15
HFF
  pIC50: 3.93

## OC[C@H]1O[C@@H](n2cnc3cc(Cl)c(Cl)cc32)[C@H](O)[C@@H]1O [DICHLORORIBOBENZIMIDAZOLE]
KB
  pIC50: 4.44
Human betaherpesvirus 5 [1]
  IC90: 19000 nM
HFF
  pIC50: 4.62
